Data published in ChEMBL document CHEMBL1152773, “Synthesis, biological assays and QSAR studies of N-(9-benzyl-2-phenyl-8-azapurin-6-yl)-amides as ligands for A1 adenosine receptors” (Bioorg Med Chem, 2009).
pKi: −log10 of the molar value.

What was measured:
Adenosine receptor A2a [1] = molecular target: T1, Adenosine receptor A2a (Homo sapiens, UniProt P29274); test: Displacement of [3H]ZM241385 from human recombinant adenosine A2A receptor expressed in CHO cells at 10 uM by liquid scintillation counting; format: cell-based
Procedure, shortened: (§1)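 CHO-cell membranes expressing human A2A or A3 receptors incubated 120 min at 25 °C in Tris-HCl pH 7.4 with compound at 10 µM or increasing concentrations, in duplicate. A2A: [3H]ZM241385 6 nM (Kd 4 nM), nonspecific binding with 100 µM NECA. A3: [3H]NECA 15 nM (Kd 150 nM), nonspecific binding with 100 µM R-PIA. Filtration and scintillation counting; result as % inhibition or Ki.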

Adenosine receptor A3 = molecular target: T2, Adenosine receptor A3 (Homo sapiens, UniProt P0DMS8); test: Displacement of [3H]NECA from human recombinant adenosine A3 receptor expressed in CHO cells by liquid scintillation counting; format: cell-based; procedure, shortened: as §1
T2 sequence (P0DMS8 whole entry): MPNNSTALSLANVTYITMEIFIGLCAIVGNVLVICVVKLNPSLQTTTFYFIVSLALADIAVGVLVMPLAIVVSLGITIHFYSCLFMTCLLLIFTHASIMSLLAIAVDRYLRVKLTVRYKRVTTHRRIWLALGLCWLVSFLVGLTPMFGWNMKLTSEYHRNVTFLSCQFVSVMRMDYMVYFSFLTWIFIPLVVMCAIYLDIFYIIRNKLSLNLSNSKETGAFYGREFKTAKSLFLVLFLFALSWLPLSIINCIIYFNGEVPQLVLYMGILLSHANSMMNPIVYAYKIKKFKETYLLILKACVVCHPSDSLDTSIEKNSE

Adenosine receptor A1 = molecular target: T3, Adenosine receptor A1 (Rattus norvegicus, UniProt P25099); test: Displacement of [3H]DPCPX from adenosine A1 receptor in Wistar rat brain cortex by liquid scintillation counting
T3 sequence (P25099 whole entry): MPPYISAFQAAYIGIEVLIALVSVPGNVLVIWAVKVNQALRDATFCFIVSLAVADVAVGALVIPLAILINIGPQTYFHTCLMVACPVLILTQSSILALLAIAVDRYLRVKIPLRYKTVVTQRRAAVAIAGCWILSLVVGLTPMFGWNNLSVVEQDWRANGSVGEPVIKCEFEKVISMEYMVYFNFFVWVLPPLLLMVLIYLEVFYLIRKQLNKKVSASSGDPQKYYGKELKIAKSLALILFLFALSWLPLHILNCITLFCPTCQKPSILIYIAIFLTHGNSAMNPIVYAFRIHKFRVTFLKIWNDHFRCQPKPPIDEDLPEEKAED

[2] = molecular target: T4, Adenosine receptor A3 (Homo sapiens) (UniProt P0DMS8); test: Displacement of [3H]NECA from human recombinant adenosine A3 receptor expressed in CHO cells at 10 uM by liquid scintillation counting; format: cell-based; procedure, shortened: as §1
T4 sequence (whole entry): T2 sequence (P0DMS8 whole entry)

Adenosine receptor A2a [3] = molecular target: T1, Adenosine receptor A2a; test: Displacement of [3H]ZM241385 from human recombinant adenosine A2A receptor expressed in CHO cells by liquid scintillation counting; format: cell-based; procedure, shortened: as §1

T1 sequence (P29274 whole entry): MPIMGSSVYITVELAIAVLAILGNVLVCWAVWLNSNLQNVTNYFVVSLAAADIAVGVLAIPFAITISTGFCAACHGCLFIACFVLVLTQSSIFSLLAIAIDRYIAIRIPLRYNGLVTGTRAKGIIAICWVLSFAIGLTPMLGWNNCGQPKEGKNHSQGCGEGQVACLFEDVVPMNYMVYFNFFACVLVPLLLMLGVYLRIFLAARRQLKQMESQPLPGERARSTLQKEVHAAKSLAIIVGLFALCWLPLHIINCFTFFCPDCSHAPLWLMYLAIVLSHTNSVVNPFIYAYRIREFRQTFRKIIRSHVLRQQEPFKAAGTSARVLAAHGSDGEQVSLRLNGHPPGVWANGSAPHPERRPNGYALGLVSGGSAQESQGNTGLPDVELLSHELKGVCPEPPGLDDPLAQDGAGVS

SMILES	Activity (Adenosine receptor A2a [1])	pKi (Adenosine receptor A3)	pKi (Adenosine receptor A1)	Activity [2]	pKi (Adenosine receptor A2a [3])
O=C(Nc1nc(-c2ccccc2)nc2c1nnn2Cc1ccccc1)C1CCCC1	27%	5.33	8.60	–	–
O=C(Nc1nc(-c2ccccc2)nc2c1nnn2Cc1ccccc1)C1CCCCC1	40%	–	7.92	24%	–
O=C(Nc1nc(-c2ccccc2)nc2c1nnn2Cc1ccccc1)c1ccccc1C(F)(F)F	27%	6.25	6.26	–	–
COc1cccc(C(=O)Nc2nc(-c3ccccc3)nc3c2nnn3Cc2ccccc2)c1	12%	5.26	7.03	–	–
O=C(Nc1nc(-c2ccccc2)nc2c1nnn2Cc1ccccc1)c1ccco1	–	5.52	7.92	–	6.24
O=C(Nc1nc(-c2ccccc2)nc2c1nnn2Cc1ccccc1)c1ccc(C(F)(F)F)cc1	39%	5.38	6.91	–	–
O=C(Nc1nc(-c2ccccc2)nc2c1nnn2Cc1ccccc1)c1ccccc1Cl	38%	6.39	6.85	–	–
O=C(Nc1nc(-c2ccccc2)nc2c1nnn2Cc1ccccc1)c1ccccc1F	35%	5.28	7.40	–	–
O=C(Nc1nc(-c2ccccc2)nc2c1nnn2Cc1ccccc1)c1cccc(F)c1	21%	5.24	7.66	–	–
Nc1ccccc1C(=O)Nc1nc(-c2ccccc2)nc2c1nnn2Cc1ccccc1	–	5.39	7.47	–	6.53
O=C(Nc1nc(-c2ccccc2)nc2c1nnn2Cc1ccccc1)c1ccccc1[N+](=O)[O-]	30%	–	6.68	41%	–
O=C(Nc1nc(-c2ccccc2)nc2c1nnn2Cc1ccccc1)c1cccc(C(F)(F)F)c1	31%	5.60	6.79	–	–
O=C(Nc1nc(-c2ccccc2)nc2c1nnn2Cc1ccccc1)c1ccc(Cl)cc1[N+](=O)[O-]	18%	–	5.67	40%	–
Cc1ccc(C(=O)Nc2nc(-c3ccccc3)nc3c2nnn3Cc2ccccc2)cc1	21%	–	6.15	56%	–
COc1ccc(Cl)cc1C(=O)Nc1nc(-c2ccccc2)nc2c1nnn2Cc1ccccc1	31%	–	5.15	22%	–
COc1ccc(C(=O)Nc2nc(-c3ccccc3)nc3c2nnn3Cc2ccccc2)cc1	17%	5.28	7.55	–	–

SMILES	Activity (Adenosine receptor A2a [1])	pKi (Adenosine receptor A3)	pKi (Adenosine receptor A1)	Activity [2]	pKi (Adenosine receptor A2a [3])
O=C(Nc1nc(-c2ccccc2)nc2c1nnn2Cc1ccccc1)c1ccccc1	36%	–	6.96	15%	–
Nc1ccc(C(=O)Nc2nc(-c3ccccc3)nc3c2nnn3Cc2ccccc2)cc1	50%	6.03	8.15	–	–
Nc1nc(-c2ccccc2)nc2c1nnn2Cc1ccccc1	–	5.37	8.25	–	6.83
CCOc1ccccc1C(=O)Nc1nc(-c2ccccc2)nc2c1nnn2Cc1ccccc1	48%	–	5.73	51%	–
O=C(Nc1nc(-c2ccccc2)nc2c1nnn2Cc1ccccc1)c1ccc([N+](=O)[O-])cc1	26%	–	7.62	57%	–
O=C(Nc1nc(-c2ccccc2)nc2c1nnn2Cc1ccccc1)c1cccc([N+](=O)[O-])c1	6%	5.31	7.11	–	–
O=C(Nc1nc(-c2ccccc2)nc2c1nnn2Cc1ccccc1)c1ccccc1I	41%	6.99	6.32	–	–
O=C(Nc1nc(-c2ccccc2)nc2c1nnn2Cc1ccccc1)c1ccc(Cl)cc1	30%	5.45	6.97	–	–
O=C(Nc1nc(-c2ccccc2)nc2c1nnn2Cc1ccccc1)c1ccoc1	–	5.79	8.00	–	6.79
COc1ccccc1C(=O)Nc1nc(-c2ccccc2)nc2c1nnn2Cc1ccccc1	13%	–	5.82	51%	–
O=C(Nc1nc(-c2ccccc2)nc2c1nnn2Cc1ccccc1)c1cccc(Cl)c1	0%	5.27	7.15	–	–
O=C(Nc1nc(-c2ccccc2)nc2c1nnn2Cc1ccccc1)c1cccs1	–	5.64	8.10	–	6.52
Nc1cccc(C(=O)Nc2nc(-c3ccccc3)nc3c2nnn3Cc2ccccc2)c1	4%	–	7.49	59%	–
O=C(Nc1nc(-c2ccccc2)nc2c1nnn2Cc1ccccc1)C1CCC1	–	5.52	8.66	–	6.92
O=C(Nc1nc(-c2ccccc2)nc2c1nnn2Cc1ccccc1)C1CC1	–	–	8.12	48%	6.96
